# Results of several laboratories.
# Compare with care: the assays were run in different laboratories.
# Target: Cytochrome P450 1A2 (CYP1A2, Homo sapiens, UniProt P05177)
# Observed: enzyme activity
# Action: inhibitor
# Sequence (P05177 1-516, as in one of the studies): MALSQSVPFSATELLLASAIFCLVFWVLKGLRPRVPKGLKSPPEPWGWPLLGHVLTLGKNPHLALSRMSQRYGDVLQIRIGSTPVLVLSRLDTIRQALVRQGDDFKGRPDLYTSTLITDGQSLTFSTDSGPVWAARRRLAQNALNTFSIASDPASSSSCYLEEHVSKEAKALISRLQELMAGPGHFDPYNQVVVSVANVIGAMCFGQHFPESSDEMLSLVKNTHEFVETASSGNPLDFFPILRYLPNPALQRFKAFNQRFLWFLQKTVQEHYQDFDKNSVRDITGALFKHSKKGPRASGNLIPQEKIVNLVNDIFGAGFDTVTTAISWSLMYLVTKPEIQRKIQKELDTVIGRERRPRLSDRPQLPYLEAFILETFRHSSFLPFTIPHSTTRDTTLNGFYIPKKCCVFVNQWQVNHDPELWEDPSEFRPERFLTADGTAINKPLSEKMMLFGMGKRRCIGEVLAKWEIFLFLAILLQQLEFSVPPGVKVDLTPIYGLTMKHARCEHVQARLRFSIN
Structure (SMILES),technique,host,matrix,time,pH,measurement,value
COc1ccn2c(Nc3ccccc3F)c(-c3ccncn3)nc2c1,,,,,,IC50,1.8 µM
CC1=CC(=O)C(C(C)C)=CC1=O,fluorescence,,,,pH 7.4,IC50,557 µM
COc1ccc2[nH]c([S+]([O-])Cc3ncc(C)c(OC)c3C)nc2c1 (stereo not drawn),fluorescence,,,,,IC50,112 µM
Cc1cc(C)c2c(c1)[C@@H](N(Cc1cc(C(F)(F)F)cc(C(F)(F)F)c1)c1nnn(C)n1)CCCN2C[C@H]1CC[C@H](C(=O)O)CC1,,human,liver microsomes,,pH 7.4,Ki,7.1 µM
N#Cc1ccnc(Oc2nn([C@H]3C[C@H](F)C3)c3ncnc(N)c23)c1,,human,liver microsomes,10 min,,IC50,20.8 µM
CCC(C)(C)C(=O)O[C@H]1C[C@@H](C)C=C2C=C[C@H](C)[C@H](CC[C@@H](O)C[C@@H](O)CC(=O)O)[C@H]21,fluorescence,,,,,IC50,> 100 µM
CCc1cc(/C(C)=N/OCc2ccc(C3CCCCC3)c(C(F)(F)F)c2)ccc1CN1CC(C(=O)O)C1,,human,liver microsomes,20 min,,IC50,> 1.1 µM
C[C@H]1CN(c2n[nH]c3nc(N[C@H]4CC[C@H](NS(=O)(=O)CCC(F)(F)F)CC4)ncc23)CCO1,,,,,,IC50,> 100 µM
C#Cc1cccc2oc(-c3ccccc3)cc(=O)c12,,,,6 min,pH 7.6,Ki,0.81 µM
CCn1c(C(=O)N(C2CC2)C2CC2)cc2c3c(ncn3C)c(Nc3cc(C)n(C)n3)nc21,,human,liver microsomes,,,Ki,0.6 µM
COc1ccc2c(Cc3ccccc3F)c3[n+](cc2c1OC)CCc1cc2c(cc1-3)OCO2,,,,,,IC50,> 10 µM
C#Cc1cccc(-c2cc(=O)c3ccccc3o2)c1,,,,6 min,pH 7.6,Ki,0.8 µM
